ChEMBL document CHEMBL4732226, “Discovery of a potent G-protein-coupled receptor 119 agonist for the treatment of type 2 diabetes” (Bioorg Med Chem, 2021)

Legend:
[1] = Elimination rate constant in Beagle dog at 10 mg/kg, po up to 24 hrs; assay type: ADME, organism-based, Canis lupus familiaris; conditions: in vivo
Procedure, shortened: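 Single oral dose at 10 mg/kg given to male Wistar rats and to Beagle dogs; bioavailability also determined in both species.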

[2] = Toxicity in female Wistar rat assessed as ratio of uterus to body weight at 100 mg/kg, po after 28 days (reference value: 0.335 +/- 0.108); assay type: organism-based; conditions: in vivo, 672 h, time 28 day
[3] = Toxicity in female Wistar rat assessed as ALT level at 400 mg/kg, po after 28 days (reference value: 21.28 +/- 2.31 U/L); assay type: organism-based; conditions: in vivo, 672 h, time 28 day

Cc1c(Oc2cccc(/C=C3\SC(=O)NC3=O)c2)ncnc1OC1CCN(C(=O)OC(C)(C)C)CC1
k el at 24 h [1]: 1.11e-05 s⁻¹
Ratio [2]: 0.345
Activity [3]: 23.3 U/L
